Assay results reported in publication PMC10754386 (Acta physiologica (Oxford, England), 2022).

Columns and labels:
[1] = test system: NCD-WT mice; assay: Liver glycogen content in NCD-WT mice; type: in vivo, mouse
[2] = test system: CST-KO mice; assay: Liver glycogen content in NCD-CST-KO mice; type: in vivo, mouse; conditions: fed state, insulin 30 min, Figure 4B
[3] = test system: mice; assay: Plasma counterregulatory hormones; type: in vivo, mouse; conditions: NCD-WT mice; acute insulin for 30 minutes; n = 7; Figure 2B,C
[4] = test system: PI3-kinase; assay: PI-3-kinase activity in anti-p85 immunoprecipitates of hepatocytes; type: cell-based, mouse; conditions: CST 100 nM for 1 hour, insulin 10 nM for 10 minutes, Figure 6E
In short: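 Mouse hepatocytes were left untreated or exposed to CST (100 nM, 1 hr) or insulin (10 nM, 10 min), then lysed. Anti-p85 immunoprecipitates were washed and assayed with phosphatidylinositol substrate and γ-32P-ATP. Labelled lipids were extracted, mixed with reference lipids and separated by TLC (CHCl3–MeOH–H2O–NH4OH (25%), 45:35:8.5:1.5). PI3P was detected by autoradiography.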

[5] = test system: IR, IRS-1, mTOR, AKT; assay: Immunoblotting of phosphorylation signals in primary hepatocytes; type: cell-based, mouse; conditions: cultured hepatocytes; immunoblot; n = 3; Figure 6A–D
[6] = test system: GSK-3β; assay: Immunoblotting of GSK-3β in liver; type: in vivo, mouse; conditions: liver of fasted NCD-WT and DIO-WT mice; immunoblot; n = 4; Figure 9A,B

insulin
effect on liver glycogen level ([1]; fasted NCD-WT mice, insulin 30 minutes, CST 2 μg/g body weight acute (1 hour) and chronic (10–15 days), Figure 1A,C,D): restored glycogen level | fold increase in hepatic glycogen content ([1]; fasted lean mice, CST or insulin alone): > fivefold | effect on hepatic glycogen content [2]: failed to increase | effect on plasma noradrenaline and adrenaline levels [3]: raised plasma noradrenaline and adrenaline levels only in the fasted state | effect on PI3-kinase activity (PI3P formation) [4]: stimulated PI3-kinase activity | effect on tyrosine phosphorylation of IR and IRS-1 [5]: stimulated tyrosine phosphorylation | effect on GSK-3β Ser9 phosphorylation [6]: increased GSK-3β Ser9 phosphorylation
